In ChEMBL document CHEMBL4834419 (J Med Chem, 2021) one finds Activity data, which are given here for one compound.

Each structure is given as a SMILES string.

This test concerns the target T1, Retinoic acid receptor RXR-gamma (Homo sapiens) (UniProt P48443).
T1 sequence (whole entry): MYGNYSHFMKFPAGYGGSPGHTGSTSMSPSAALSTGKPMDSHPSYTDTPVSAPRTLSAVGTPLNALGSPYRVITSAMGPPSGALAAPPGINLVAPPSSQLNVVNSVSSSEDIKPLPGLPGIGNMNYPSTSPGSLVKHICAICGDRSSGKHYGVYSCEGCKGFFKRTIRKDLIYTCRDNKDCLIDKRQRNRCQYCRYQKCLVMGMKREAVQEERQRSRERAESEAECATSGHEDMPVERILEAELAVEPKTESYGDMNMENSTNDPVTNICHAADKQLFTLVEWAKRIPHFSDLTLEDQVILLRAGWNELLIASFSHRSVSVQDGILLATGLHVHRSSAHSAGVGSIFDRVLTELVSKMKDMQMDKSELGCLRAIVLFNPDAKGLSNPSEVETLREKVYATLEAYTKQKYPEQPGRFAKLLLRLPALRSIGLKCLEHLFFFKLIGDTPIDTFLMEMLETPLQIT
In words: Agonist activity against human RXRgamma in human HEK293T cells co-expressing pFR/pRL-Luc assessed as receptor activation at 10 uM incubated for 14 to 16 hrs by hybrid reporter gene assay relative to bexarotene. Type of test: cell-based. The conditions noted are these: filed as agonist, time 14-16 hrs. A digest of the protocol:
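Gal4 hybrid reporter assay in HEK293T cells, seeded 24 h before transfection (Lipofectamine LTX, Opti-MEM) with pFR-Luc, pRL-SV40 and pFA-CMV plasmid carrying the hinge region and LBD of the human receptor. After 5 h, compound added in 0.1% DMSO, with 0.1% DMSO alone as untreated control. Dual-Glo luciferase read after 14−16 h; firefly/renilla normalized; duplicates, ≥2 independent experiments.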
(A reporter such as luciferase makes a cellular process visible.)

Take `O=C(O)CCCc1cc(-c2cc(Cl)cc(Cl)c2)n(-c2ccccc2)n1`: the Activity came out at 27%.
